Laboratory results: ChEMBL document CHEMBL4699574, “Discovery of Ketone-Based Covalent Inhibitors of Coronavirus 3CL Proteases for the Potential Therapeutic Treatment of COVID-19” (J Med Chem, 2020)
Converted amounts (≈) assume the structure as drawn. The source made the active and inactive calls. The rule behind the calls is not given here.

Key:
[1] = target: Neutrophil elastase (Homo sapiens, UniProt P08246); assay: Inhibition of human leukocyte elastase
[2] = test system: Human coronavirus 229E; assay: microbe, parasite or virus in culture; conditions: MRC5, 96 h
[3] = Half life in dog at 2 mg/kg, iv; assay type: ADME, organism-based, Canis lupus familiaris; conditions: in vivo
[4] = test system: SARS-CoV; assay: Antiviral activity against SARS COV-1 infected in monkey Vero 76 cells assessed as reduction in virus-induced cytopathic effect measured after 66 hrs in presence of p-glycoprotein inhibitor CP100356 by neutral red method or cell titer glo-based luminescence assay; assay type: functional, organism-based; conditions: Severe acute respiratory syndrome-related coronavirus, Vero 76, 66 h
In short: (§1)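 P-glycoprotein transport inhibitor CP-100356 co-dosed at a fixed 0.5 µM throughout a full dose-response of the test inhibitor in the antiviral cytopathic assay.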

[5] = Half-life in monkey at 4 mg/kg, iv; assay type: ADME, organism-based, Macaca mulatta; conditions: rhesus monkey, in vivo
[6] = test system: Human betaherpesvirus 5; assay: Antiviral activity against Human cytomegalovirus AD169 infected in human MRC5 cells assessed as reduction in viral replication measured after 5 days by ELISA; assay type: functional, cell-based; conditions: Human betaherpesvirus 5, AD169, MRC5, 120 h
[7] = Inhibition of Human coronavirus 229E protease
[8] = Metabolic stability in human liver microsomes assessed as half life; assay type: ADME, Microsome
[9] = test system: Hepatitis C virus; assay: Antiviral activity against Hepatitis C virus replicon infected in human Huh-7 cells assessed as reduction in viral RNA synthesis measured after 24 to 72 hrs by Trizol reagent based RT-PCR analysis; assay type: functional, organism-based, Hepacivirus hominis
[10] = target: T1, Cathepsin D (Homo sapiens, UniProt P07339); assay: Inhibition of human cathepsin D at 10 uM relative to control
T1 sequence (P07339 65-162 limits assumed): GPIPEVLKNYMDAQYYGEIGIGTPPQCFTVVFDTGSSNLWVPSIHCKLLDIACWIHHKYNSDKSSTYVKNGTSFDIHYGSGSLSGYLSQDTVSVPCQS
T1 sequence (P07339 169-412 limits assumed): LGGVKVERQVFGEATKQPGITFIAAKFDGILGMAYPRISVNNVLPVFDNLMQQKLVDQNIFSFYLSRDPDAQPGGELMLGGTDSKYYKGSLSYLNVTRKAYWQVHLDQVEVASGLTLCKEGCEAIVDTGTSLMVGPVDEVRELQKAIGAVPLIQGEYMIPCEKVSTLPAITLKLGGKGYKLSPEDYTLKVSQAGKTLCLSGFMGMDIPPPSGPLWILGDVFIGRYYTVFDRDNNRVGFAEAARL

[11] = Permeability of compound in human Caco-2 cells; assay type: ADME, cell-based
[12] = Volume of distribution at steady state in rat at 2 mg/kg, iv; assay type: ADME, organism-based; conditions: in vivo
[13] = Half-life in rat at 2 mg/kg, iv; assay type: ADME, organism-based; conditions: in vivo
[14] = Cytotoxicity against African green monkey Vero 76 cells measured after 66 hrs by neutral red method or cell titer glo-based luminescence assay; conditions: chlorocebus sabaeus
[15] = target: T2, Cathepsin B (Homo sapiens, UniProt P07858); assay: Inhibition of human cathepsin B
[16] = test system: rhinovirus B14; assay: Antiviral activity against Human rhinovirus 14 infected in human H1-HeLa cells assessed as reduction in virus-induced cytopathogenicity incubated for 2 to 5 days by XTT dye based analysis; assay type: functional, organism-based; conditions: Rhinovirus B
[17] = Inhibition of human chymotrypsin
[18] = test system: Human immunodeficiency virus 1; assay: Antiviral activity against HIV-1-RF infected in human H9 cells assessed as reduction in virus-induced cytopathogenicity incubated for 7 days by XTT dye based analysis; assay type: functional, organism-based; conditions: Human immunodeficiency virus 1, RF, H9, 168 h
[19] = target: T1, Cathepsin D; assay: Inhibition of human cathepsin D
[20] = Cytotoxicity against human MRC5 cells assessed as reduction in cell viability incubated for 4 days by XTT dye based assay; conditions: time 4 day
[21] = test system: rhinovirus A16; assay: Antiviral activity against Human rhinovirus 16 infected in human H1-HeLa cells assessed as reduction in virus-induced cytopathogenicity incubated for 2 to 5 days by XTT dye based analysis; assay type: functional, organism-based; conditions: Rhinovirus A
[22] = test system: pepsin; assay: Inhibition of human pepsin at 10 uM relative to control
[23] = Cytotoxicity against human H1-HeLa cells assessed as reduction in cell viability measured after 2 to 5 days by XTT assay; assay type: cell-based; conditions: time 2-5 day
[24] = AUC in monkey at 4 mg/kg, iv; assay type: ADME, organism-based, Macaca mulatta; parameters: dose 4 mg/kg; conditions: rhesus monkey, in vivo
[25] = target: T2, Cathepsin B; assay: Inhibition of human cathepsin B at 10 uM relative to control
[26] = Cytotoxicity against human H9 cells assessed as reduction in cell viability incubated for 7 days by XTT dye based analysis; conditions: time 7 day
[27] = Aqueous solubility of compound in 2.5% w/v SBECD, pH 7.4 5 mM citrate buffer, made isotonic with 4.25% dextrose formulation; assay type: physicochemical; conditions: 2.5% w/v SBECD in citrate buffer
[28] = Inhibition of SARS-CoV-2 3CL protease using DABCYLKTSAVLQ-SGFRKME-EDANS as peptide substrate in presence of PF-00835231 inhibitor incubated for 60 mins by FRET assay; parameters: species or system Severe acute respiratory syndrome coronavirus 2
[29] = Aqueous solubility of compound in 2.5% w/v SBECD, pH 7.4 5 mM phosphate buffer, made isotonic with 4.25% dextrose formulation; assay type: physicochemical; conditions: 2.5% w/v SBECD in phosphate buffer, dose 4.6 mg/ml
[30] = AUC in rat at 2 mg/kg, iv; assay type: ADME, organism-based; parameters: dose 2 mg/kg; conditions: in vivo
[31] = test system: chymotrypsin; assay: Inhibition of human chymotrypsin at 10 uM relative to control
[32] = Inhibition of human pepsin
[33] = target: Human immunodeficiency virus type 1 protease (Human immunodeficiency virus 1, UniProt Q72874); assay: Inhibition of HIV1 protease
[34] = Cytotoxicity against human MRC5 cells assessed as reduction in cell viability after 1 to 5 days by XTT dye based assay; conditions: time 1-5 day
[35] = Cytotoxicity against human HuH-7 cells assessed as reduction in cell viability; assay type: cell-based
[36] = target: Prothrombin (Homo sapiens, UniProt P00734); assay: Inhibition of human thrombin
[37] = Inhibition of HRV protease; parameters: species or system Human rhinovirus sp.
[38] = Clearance in dog at 2 mg/kg, iv; conditions: in vivo
[39] = Volume of distribution at steady state in dog at 2 mg/kg, iv; assay type: ADME, organism-based, Canis lupus familiaris; conditions: in vivo, read-out: Vdss
[40] = test system: Human coronavirus 229E; assay: Antiviral activity against Human coronavirus 229E infected in human MRC5 cells assessed as reduction in virus-induced cytopathogenicity incubated for 4 days in presence of p-glycoprotein inhibitor CP100356 by XTT dye based assay; assay type: functional, organism-based; conditions: time 4.0 day; in short: as §1
[41] = target: T3, Caspase-2 (Homo sapiens, UniProt P42575); assay: Inhibition of human Caspase 2
T3 sequence (P42575 170-325 limits assumed): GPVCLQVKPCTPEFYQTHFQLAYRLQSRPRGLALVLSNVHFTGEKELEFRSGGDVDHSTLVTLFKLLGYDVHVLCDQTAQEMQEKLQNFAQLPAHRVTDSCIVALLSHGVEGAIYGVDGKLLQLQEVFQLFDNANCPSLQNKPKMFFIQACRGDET
T3 sequence (P42575 334-452 limits assumed): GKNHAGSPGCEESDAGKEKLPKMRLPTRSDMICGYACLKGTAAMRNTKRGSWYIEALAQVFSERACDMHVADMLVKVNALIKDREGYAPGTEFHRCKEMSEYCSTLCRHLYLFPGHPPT

[42] = AUC in dog at 2 mg/kg, iv; assay type: ADME, organism-based, Canis lupus familiaris; parameters: dose 2 mg/kg; conditions: in vivo
[43] = Inhibition of HCV protease; parameters: species or system Hepacivirus hominis
[44] = Aqueous solubility of compound in 2.5% w/v HPCD formulation; assay type: physicochemical; conditions: 2.5% w/v HPCD in water
[45] = target: Human immunodeficiency virus type 1 protease (Human immunodeficiency virus 1) (UniProt Q72874); assay: Inhibition of HIV1 protease at 10 uM relative to control
[46] = target: thrombin (Homo sapiens, UniProt P00734); assay: Inhibition of human thrombin at 10 uM relative to control
[47] = target: T3, Caspase-2; assay: Inhibition of human Caspase 2 at 10 uM relative to control
[48] = test system: Hepacivirus hominis; assay: Inhibition of HCV protease at 10 uM relative to control
[49] = Reversible inhibition of SARS coronavirus Urbani 3CL protease(9985 to 10902) using TAMRA-SITSAVLQSGFRKMK(DABCYL)-OH as substrate measured for 10 mins by FRET assay
In short: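 SARS CoV-1 3CLpro FRET assay; each value calculated from at least eight data points, with at least two independent determinations.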

[50] = target: leukocyte (neutrophil) elastase (Homo sapiens, UniProt P08246); assay: Inhibition of human leukocyte elastase at 10 uM relative to control
Sequence of leukocyte (neutrophil) elastase (P08246 whole entry): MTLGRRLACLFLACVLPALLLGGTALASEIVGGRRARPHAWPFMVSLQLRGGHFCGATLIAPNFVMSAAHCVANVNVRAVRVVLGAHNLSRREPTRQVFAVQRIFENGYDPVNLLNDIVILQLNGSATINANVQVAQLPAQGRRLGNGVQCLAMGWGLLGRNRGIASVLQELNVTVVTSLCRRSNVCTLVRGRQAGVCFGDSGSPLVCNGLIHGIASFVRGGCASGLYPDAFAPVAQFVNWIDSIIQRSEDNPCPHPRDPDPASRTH

[51] = Volume of distribution at steady state in monkey at 4 mg/kg, iv; assay type: ADME, organism-based, Macaca mulatta; conditions: rhesus monkey, in vivo

Sequence of Neutrophil elastase (P08246 whole entry): as above

Q: Which IC50 [1] does the source give for COc1cccc2[nH]c(C(=O)N[C@@H](CC(C)C)C(=O)N[C@@H](C[C@@H]3CCNC3=O)C(=O)CO)cc12 [PF-00835231] here?
A: > 10 µM

Q: And the EC50 [2]?
A: 9 nM

Q: What about the half-life [3] of the same molecule?
A: 78 min

Q: And the EC50 [4]?
A: 1100 nM

Q: And the t1/2 [5]?
A: 1.6 min

Q: What about the EC50 [6] of the same molecule?
A: > 100 µM

Q: And the IC50 [7]?
A: 4 nM

Q: What about the half-life [8] of the same molecule?
A: 107 min

Q: What about the EC50 [9] of the same molecule?
A: > 320 µM

Q: And the inhibition at 10 µM [10]?
A: 3%

Q: What about the permeability [11] of the same molecule?
A: Impermeable

Q: And the Vdss [12]?
A: 1.2 L/kg

Q: And the t1/2 [13]?
A: 1 min

Q: What about the CC50 at 66 h [14] of the same molecule?
A: 452 µM

Q: And the IC50 [15]?
A: 1300 nM

Q: What about the EC50 [16] of the same molecule?
A: > 100 µM

Q: And the IC50 [17]?
A: > 10 µM

Q: And the EC50 [18]?
A: > 32 µM

Q: And the IC50 [19]?
A: > 10 µM

Q: And the CC50 at 96 h [20]?
A: > 40 µM

Q: And the EC50 [21]?
A: > 100 µM

Q: And the inhibition at 10 µM [22]?
A: -2%

Q: And the CC50 [23]?
A: > 1.26 mM

Q: And the AUC [24]?
A: 3800 ng·h/mL

Q: What about the inhibition at 10 µM [25] of the same molecule?
A: 93%

Q: And the CC50 at 168 h [26]?
A: > 32 µM

Q: And the solubility [27]?
A: 4600 µg/mL (≈ 9.73 mM)

Q: And the IC50 [28]?
A: 0.27 nM

Q: And the solubility [29]?
A: 4600 µg/mL (≈ 9.73 mM)

Q: And the AUC [30]?
A: 1200 ng·h/mL

Q: And the inhibition at 10 µM [31]?
A: 8%

Q: And the IC50 [32]?
A: > 10 µM

Q: What about the IC50 [33] of the same molecule?
A: > 10 µM

Q: What about the CC50 [34] of the same molecule?
A: > 100 µM

Q: And the CC50 [35]?
A: > 320 µM

Q: What about the IC50 [36] of the same molecule?
A: > 10 µM

Q: And the IC50 [37]?
A: 1700 nM

Q: What about the clearance [38] of the same molecule?
A: 10.5 mL/min/kg

Q: And the Vd [39]?
A: 0.4 L/kg

Q: And the Activity [40]?
A: Active

Q: And the IC50 [41]?
A: > 10 µM

Q: What about the AUC [42] of the same molecule?
A: 3800 ng·h/mL

Q: And the IC50 [43]?
A: > 10 µM

Q: What about the solubility [44] of the same molecule?
A: 6600 µg/mL (≈ 14 mM)

Q: What about the inhibition [45] of the same molecule?
A: 0%

Q: And the inhibition at 10 µM [46]?
A: -28%

Q: And the inhibition at 10 µM [47]?
A: -20%

Q: What about the inhibition [48] of the same molecule?
A: 16%

Q: And the IC50 [49]?
A: 4 nM

Q: What about the inhibition at 10 µM [50] of the same molecule?
A: -31%

Q: What about the Vdss [51] of the same molecule?
A: 0.6 L/kg
